Laboratory results taken from ChEMBL document CHEMBL5344414, “Maleimide constrained BAD BH3 domain peptides as BCL-xL Inhibitors: A versatile approach to rapidly identify sites compatible with peptide constraining” (Bioorg Med Chem Lett, 2023).
pIC50: −log10 of the molar value. The source made the active and inactive calls. The calls are words filed in the database; no cut-off is given here. Where a SMILES comes first, the peptide text is derived from it.

Molecular target: BCL2L1/BAD (Homo sapiens, UniProt Q07817)
Sequence (Q92934 whole entry, the tested form may be a part): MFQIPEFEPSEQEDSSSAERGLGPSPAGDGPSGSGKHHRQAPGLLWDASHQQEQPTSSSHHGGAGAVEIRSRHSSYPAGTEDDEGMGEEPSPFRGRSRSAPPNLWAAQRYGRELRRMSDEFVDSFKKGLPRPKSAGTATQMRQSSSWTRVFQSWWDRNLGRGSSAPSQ
Sequence (Q07817 whole entry, the tested form may be a part): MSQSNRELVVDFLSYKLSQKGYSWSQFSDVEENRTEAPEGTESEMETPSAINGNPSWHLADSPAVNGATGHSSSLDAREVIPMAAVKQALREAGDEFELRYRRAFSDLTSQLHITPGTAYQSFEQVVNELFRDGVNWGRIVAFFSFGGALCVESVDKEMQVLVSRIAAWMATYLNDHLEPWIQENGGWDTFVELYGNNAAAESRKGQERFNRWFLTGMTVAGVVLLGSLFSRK
Experiment: Inhibition of BAD/His-SUMO tagged BCL-XL (1 to 209 residues; missing 27 to 82 residues) (unknown origin) overexpressed in Escherichia coli BL21 protein-protein interaction by fluorescence anisotropy competition assay
Procedure, shortened: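 Final conditions: 200 nM BCL-xL, 50 nM tracer, 20 mM Tris, 150 mM NaCl, pH 7.6, 20 °C, with peptide titrated. Tracer Kd for BCL-xL was determined beforehand by direct titration (6 nM-125 μM protein).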

| Structure (SMILES) | pIC50 |
| --- | --- |
| CSCC[C@H](NC(=O)[C@H](CCCNC(=N)N)NC(=O)[C@H](CCCNC(=N)N)NC(=O)[C@H](CC(C)C)NC(=O)[C@H](CCC(=O)O)NC(=O)[C@H](CCCNC(=N)N)NC(=O)CNC(=O)[C@H](Cc1ccc(O)cc1)NC(=O)[C@H](CCCNC(=N)N)NC(C)=O)C(=O)N[C@@H](CO)C(=O)N[C@H]1CS2=S(C[C@@H](C(=O)N[C@@H](CO)C(=O)N[C@@H](Cc3ccccc3)C(=O)N[C@@H](CCCCN)C(=O)N[C@@H](CCCCN)C(N)=O)NC(=O)[C@H](C(C)C)NC(=O)[C@H](Cc3ccccc3)NC(=O)[C@H](CCC(=O)O)NC1=O)C(=O)NC2=O (stereo partly specified) | < 4.30 |
| CSCC[C@H](NC(=O)[C@H](CCCNC(=N)N)NC(=O)[C@@H]1CS2=S(C[C@H](NC(=O)[C@H](Cc3ccc(O)cc3)NC(=O)[C@H](CCCNC(=N)N)NC(C)=O)C(=O)N[C@@H](CCCNC(=N)N)C(=O)N[C@@H](CCC(=O)O)C(=O)N[C@@H](CC(C)C)C(=O)N1)C(=O)NC2=O)C(=O)N[C@@H](CO)C(=O)N[C@@H](CC(=O)O)C(=O)N[C@@H](CCC(=O)O)C(=O)N[C@@H](Cc1ccccc1)C(=O)N[C@H](C(=O)N[C@@H](CC(=O)O)C(=O)N[C@@H](CO)C(=O)N[C@@H](Cc1ccccc1)C(=O)N[C@@H](CCCCN)C(=O)N[C@@H](CCCCN)C(N)=O)C(C)C (stereo partly specified) | < 4.30 |
| CSCC[C@@H]1NC(=O)[C@H](CCCNC(=N)N)NC(=O)[C@@H](NC(=O)[C@H](CC(C)C)NC(=O)[C@H](CCC(=O)O)NC(=O)[C@H](CCCNC(=N)N)NC(=O)CNC(=O)[C@H](Cc2ccc(O)cc2)NC(=O)[C@H](CCCNC(=N)N)NC(C)=O)CS2=S(C[C@@H](C(=O)N[C@@H](CCC(=O)O)C(=O)N[C@@H](Cc3ccccc3)C(=O)N[C@H](C(=O)N[C@@H](CC(=O)O)C(=O)N[C@@H](CO)C(=O)N[C@@H](Cc3ccccc3)C(=O)N[C@@H](CCCCN)C(=O)N[C@@H](CCCCN)C(N)=O)C(C)C)NC(=O)[C@H](CO)NC1=O)C(=O)NC2=O (stereo partly specified) | < 4.30 |
| CSCC[C@H](NC(=O)[C@H](CCCNC(=N)N)NC(=O)[C@H](CCCNC(=N)N)NC(=O)[C@H](CC(C)C)NC(=O)[C@H](CCC(=O)O)NC(=O)[C@H](CCCNC(=N)N)NC(=O)CNC(=O)[C@H](Cc1ccc(O)cc1)NC(=O)[C@H](CCCNC(=N)N)NC(C)=O)C(=O)N[C@H]1CS2=S(C[C@@H](C(=O)N[C@@H](CC(=O)O)C(=O)N[C@@H](CO)C(=O)N[C@@H](Cc3ccccc3)C(=O)N[C@@H](CCCCN)C(=O)N[C@@H](CCCCN)C(N)=O)NC(=O)[C@H](Cc3ccccc3)NC(=O)[C@H](CCC(=O)O)NC(=O)[C@H](CC(=O)O)NC1=O)C(=O)NC2=O (stereo partly specified) | < 4.30 |
| CSCC[C@H](NC(=O)[C@H](CCCNC(=N)N)NC(=O)[C@H](CCCNC(=N)N)NC(=O)[C@H](CC(C)C)NC(=O)[C@H](CCC(=O)O)NC(=O)[C@H](CCCNC(=N)N)NC(=O)CNC(=O)[C@H](Cc1ccc(O)cc1)NC(=O)[C@H](CCCNC(=N)N)NC(C)=O)C(=O)N[C@@H](CO)C(=O)N[C@@H](CC(=O)O)C(=O)N[C@H]1CS2=S(C[C@@H](C(=O)N[C@@H](Cc3ccccc3)C(=O)N[C@@H](CCCCN)C(=O)N[C@@H](CCCCN)C(N)=O)NC(=O)[C@H](CC(=O)O)NC(=O)[C@H](C(C)C)NC(=O)[C@H](Cc3ccccc3)NC1=O)C(=O)NC2=O (stereo partly specified) | < 4.30 |
| CSCC[C@H](NC(=O)[C@H](CCCNC(=N)N)NC(=O)[C@H](CS)NC(=O)[C@H](CC(C)C)NC(=O)[C@H](CCC(=O)O)NC(=O)[C@H](CCCNC(=N)N)NC(=O)CNC(=O)[C@H](Cc1ccc(O)cc1)NC(=O)[C@H](CCCNC(=N)N)NC(C)=O)C(=O)N[C@@H](CO)C(=O)N[C@@H](CS)C(=O)N[C@@H](CCC(=O)O)C(=O)N[C@@H](Cc1ccccc1)C(=O)N[C@H](C(=O)N[C@@H](CC(=O)O)C(=O)N[C@@H](CO)C(=O)N[C@@H](Cc1ccccc1)C(=O)N[C@@H](CCCCN)C(=O)N[C@@H](CCCCN)C(N)=O)C(C)C (Ac-RYGRELCRMSCEFVDSFKK-NH2) | < 4.30 |
| CSCC[C@H](NC(=O)[C@H](CCCNC(=N)N)NC(=O)[C@H](CCCNC(=N)N)NC(=O)[C@H](CC(C)C)NC(=O)[C@H](CCC(=O)O)NC(=O)[C@H](CCCNC(=N)N)NC(=O)CNC(=O)[C@H](Cc1ccc(O)cc1)NC(=O)[C@H](CCCNC(=N)N)NC(C)=O)C(=O)N[C@@H](CO)C(=O)N[C@@H](CS)C(=O)N[C@@H](CCC(=O)O)C(=O)N[C@@H](Cc1ccccc1)C(=O)N[C@H](C(=O)N[C@@H](CS)C(=O)N[C@@H](CO)C(=O)N[C@@H](Cc1ccccc1)C(=O)N[C@@H](CCCCN)C(=O)N[C@@H](CCCCN)C(N)=O)C(C)C (Ac-RYGRELRRMSCEFVCSFKK-NH2) | < 4.30 |

Results, then the compound that gave them:

| pIC50 | Structure (SMILES) |
| --- | --- |
| 6.70 | CSCC[C@H](NC(=O)[C@H](CCCNC(=N)N)NC(=O)[C@H](CCCNC(=N)N)NC(=O)[C@H](CC(C)C)NC(=O)[C@H](CCC(=O)O)NC(=O)[C@H](CCCNC(=N)N)NC(=O)CNC(=O)[C@H](Cc1ccc(O)cc1)NC(=O)[C@H](CCCNC(=N)N)NC(=O)[C@H](CCC(N)=O)NC(=O)[C@H](C)NC(=O)[C@H](C)NC(=O)[C@H](Cc1c[nH]c2ccccc12)NC(=O)[C@H](CC(C)C)NC(=O)[C@H](CC(N)=O)NC(C)=O)C(=O)N[C@@H](CO)C(=O)N[C@@H](CC(=O)O)C(=O)N[C@@H](CCC(=O)O)C(=O)N[C@@H](Cc1ccccc1)C(=O)N[C@H](C(=O)N[C@@H](CC(=O)O)C(=O)N[C@@H](CO)C(=O)N[C@@H](Cc1ccccc1)C(=O)N[C@@H](CCCCN)C(=O)N[C@@H](CCCCN)C(N)=O)C(C)C |
| < 4.30 | CSCC[C@H](NC(=O)[C@@H]1CS2=S(C[C@H](NC(=O)CNC(=O)[C@H](Cc3ccc(O)cc3)NC(=O)[C@H](CCCNC(=N)N)NC(C)=O)C(=O)N[C@@H](CCC(=O)O)C(=O)N[C@@H](CC(C)C)C(=O)N[C@@H](CCCNC(=N)N)C(=O)N1)C(=O)NC2=O)C(=O)N[C@@H](CO)C(=O)N[C@@H](CC(=O)O)C(=O)N[C@@H](CCC(=O)O)C(=O)N[C@@H](Cc1ccccc1)C(=O)N[C@H](C(=O)N[C@@H](CC(=O)O)C(=O)N[C@@H](CO)C(=O)N[C@@H](Cc1ccccc1)C(=O)N[C@@H](CCCCN)C(=O)N[C@@H](CCCCN)C(N)=O)C(C)C (stereo partly specified) |
| 5.26 | CSCC[C@H](NC(=O)[C@H](CCCNC(=N)N)NC(=O)[C@H](CCCNC(=N)N)NC(=O)[C@H](CC(C)C)NC(=O)[C@@H]1CS2=S(C[C@H](NC(C)=O)C(=O)N[C@@H](Cc3ccc(O)cc3)C(=O)NCC(=O)N[C@@H](CCCNC(=N)N)C(=O)N1)C(=O)NC2=O)C(=O)N[C@@H](CO)C(=O)N[C@@H](CC(=O)O)C(=O)N[C@@H](CCC(=O)O)C(=O)N[C@@H](Cc1ccccc1)C(=O)N[C@H](C(=O)N[C@@H](CC(=O)O)C(=O)N[C@@H](CO)C(=O)N[C@@H](Cc1ccccc1)C(=O)N[C@@H](CCCCN)C(=O)N[C@@H](CCCCN)C(N)=O)C(C)C (stereo partly specified) |
| 5.29 | CSCC[C@H](NC(=O)[C@H](CCCNC(=N)N)NC(=O)[C@H](CCCNC(=N)N)NC(=O)[C@H](CC(C)C)NC(=O)[C@H](CS)NC(=O)[C@H](CCCNC(=N)N)NC(=O)CNC(=O)[C@H](Cc1ccc(O)cc1)NC(=O)[C@H](CS)NC(C)=O)C(=O)N[C@@H](CO)C(=O)N[C@@H](CC(=O)O)C(=O)N[C@@H](CCC(=O)O)C(=O)N[C@@H](Cc1ccccc1)C(=O)N[C@H](C(=O)N[C@@H](CC(=O)O)C(=O)N[C@@H](CO)C(=O)N[C@@H](Cc1ccccc1)C(=O)N[C@@H](CCCCN)C(=O)N[C@@H](CCCCN)C(N)=O)C(C)C (Ac-CYGRCLRRMSDEFVDSFKK-NH2) |
| 4.93 | CSCC[C@H](NC(=O)[C@H](CCCNC(=N)N)NC(=O)[C@H](CS)NC(=O)[C@H](CC(C)C)NC(=O)[C@H](CCC(=O)O)NC(=O)[C@H](CCCNC(=N)N)NC(=O)[C@H](CS)NC(=O)[C@H](Cc1ccc(O)cc1)NC(=O)[C@H](CCCNC(=N)N)NC(C)=O)C(=O)N[C@@H](CO)C(=O)N[C@@H](CC(=O)O)C(=O)N[C@@H](CCC(=O)O)C(=O)N[C@@H](Cc1ccccc1)C(=O)N[C@H](C(=O)N[C@@H](CC(=O)O)C(=O)N[C@@H](CO)C(=O)N[C@@H](Cc1ccccc1)C(=O)N[C@@H](CCCCN)C(=O)N[C@@H](CCCCN)C(N)=O)C(C)C (Ac-RYCRELCRMSDEFVDSFKK-NH2) |
| 5.17 | CSCC[C@H](NC(=O)[C@H](CS)NC(=O)[C@H](CCCNC(=N)N)NC(=O)[C@H](CC(C)C)NC(=O)[C@H](CCC(=O)O)NC(=O)[C@H](CS)NC(=O)CNC(=O)[C@H](Cc1ccc(O)cc1)NC(=O)[C@H](CCCNC(=N)N)NC(C)=O)C(=O)N[C@@H](CO)C(=O)N[C@@H](CC(=O)O)C(=O)N[C@@H](CCC(=O)O)C(=O)N[C@@H](Cc1ccccc1)C(=O)N[C@H](C(=O)N[C@@H](CC(=O)O)C(=O)N[C@@H](CO)C(=O)N[C@@H](Cc1ccccc1)C(=O)N[C@@H](CCCCN)C(=O)N[C@@H](CCCCN)C(N)=O)C(C)C (Ac-RYGCELRCMSDEFVDSFKK-NH2) |
| 5.54 | CSCC[C@H](NC(=O)[C@H](CCCNC(=N)N)NC(=O)[C@H](CCCNC(=N)N)NC(=O)[C@H](CC(C)C)NC(=O)[C@H](CCC(=O)O)NC(=O)[C@H](CCCNC(=N)N)NC(=O)CNC(=O)[C@H](Cc1ccc(O)cc1)NC(=O)[C@H](CCCNC(=N)N)NC(C)=O)C(=O)N[C@@H](CS)C(=O)N[C@@H](CC(=O)O)C(=O)N[C@@H](CCC(=O)O)C(=O)N[C@@H](Cc1ccccc1)C(=O)N[C@@H](CS)C(=O)N[C@@H](CC(=O)O)C(=O)N[C@@H](CO)C(=O)N[C@@H](Cc1ccccc1)C(=O)N[C@@H](CCCCN)C(=O)N[C@@H](CCCCN)C(N)=O (Ac-RYGRELRRMCDEFCDSFKK-NH2) |
| 5.35 | CSCC[C@H](NC(=O)[C@H](CCCNC(=N)N)NC(=O)[C@H](CCCNC(=N)N)NC(=O)[C@H](CC(C)C)NC(=O)[C@H](CCC(=O)O)NC(=O)[C@H](CCCNC(=N)N)NC(=O)CNC(=O)[C@H](Cc1ccc(O)cc1)NC(=O)[C@H](CCCNC(=N)N)NC(C)=O)C(=O)N[C@@H](CO)C(=O)N[C@@H](CC(=O)O)C(=O)N[C@@H](CS)C(=O)N[C@@H](Cc1ccccc1)C(=O)N[C@H](C(=O)N[C@@H](CC(=O)O)C(=O)N[C@@H](CS)C(=O)N[C@@H](Cc1ccccc1)C(=O)N[C@@H](CCCCN)C(=O)N[C@@H](CCCCN)C(N)=O)C(C)C (Ac-RYGRELRRMSDCFVDCFKK-NH2) |

Molecular target: Induced myeloid leukemia cell differentiation protein Mcl-1/BH3-interacting domain death agonist (Homo sapiens) (UniProt Q07820+P55957)
Sequence (P55957 whole entry, looked up, the tested form may be a part): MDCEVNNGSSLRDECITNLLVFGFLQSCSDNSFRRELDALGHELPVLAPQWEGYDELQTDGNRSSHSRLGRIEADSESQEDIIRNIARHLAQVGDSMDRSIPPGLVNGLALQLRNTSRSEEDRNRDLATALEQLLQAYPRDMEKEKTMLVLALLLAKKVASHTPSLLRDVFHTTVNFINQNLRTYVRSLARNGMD
Sequence (Q07820 whole entry, looked up, the tested form may be a part): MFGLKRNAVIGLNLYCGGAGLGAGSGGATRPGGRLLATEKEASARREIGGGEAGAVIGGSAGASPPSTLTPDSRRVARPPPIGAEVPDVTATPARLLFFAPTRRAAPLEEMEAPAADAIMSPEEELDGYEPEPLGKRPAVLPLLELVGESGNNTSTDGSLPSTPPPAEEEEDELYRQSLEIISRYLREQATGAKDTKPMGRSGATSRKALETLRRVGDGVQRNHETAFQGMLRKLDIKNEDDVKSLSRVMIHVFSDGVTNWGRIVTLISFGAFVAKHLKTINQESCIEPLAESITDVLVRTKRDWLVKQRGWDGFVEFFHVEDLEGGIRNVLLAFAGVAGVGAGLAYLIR
Experiment: Inhibition of BID/MCL-1 interaction (unknown origin) by fluorescence anisotropy competition assay
Format: protein assay

| Structure (SMILES) | inhibition |
| --- | --- |
| CSCC[C@H](NC(=O)[C@H](CCCNC(=N)N)NC(=O)[C@H](CCCNC(=N)N)NC(=O)[C@H](CC(C)C)NC(=O)[C@H](CCC(=O)O)NC(=O)[C@H](CCCNC(=N)N)NC(=O)CNC(=O)[C@H](Cc1ccc(O)cc1)NC(=O)[C@H](CCCNC(=N)N)NC(=O)[C@H](CCC(N)=O)NC(=O)[C@H](C)NC(=O)[C@H](C)NC(=O)[C@H](Cc1c[nH]c2ccccc12)NC(=O)[C@H](CC(C)C)NC(=O)[C@H](CC(N)=O)NC(C)=O)C(=O)N[C@@H](CO)C(=O)N[C@@H](CC(=O)O)C(=O)N[C@@H](CCC(=O)O)C(=O)N[C@@H](Cc1ccccc1)C(=O)N[C@H](C(=O)N[C@@H](CC(=O)O)C(=O)N[C@@H](CO)C(=O)N[C@@H](Cc1ccccc1)C(=O)N[C@@H](CCCCN)C(=O)N[C@@H](CCCCN)C(N)=O)C(C)C | inactive |
